SMILES strings stand for the structures.

The source of these data is ChEMBL document CHEMBL1149815, “New amido derivatives as potential BKCa potassium channel activators. XI” (Eur J Med Chem, 2008).

Format in all cases: tissue-based
Assay [1] has as its target Calcium-activated potassium channel subunit alpha-1 (Rattus norvegicus) (UniProt Q62976). As to the kind of experiment: (§1) Induction of BK channel mediated vasorelaxation activity in Kcl-induced contraction in Wistar rat aorta. In outline:
(§2)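 Endothelium-denuded thoracic aortic rings from male normotensive Wistar rats (250-350 g), equilibrated 60 min. Denudation was confirmed by acetylcholine relaxation below 10% of KCl tone. Rings were precontracted with 20 mM KCl; at plateau, 3-fold increasing concentrations were added cumulatively. Efficacy was maximal relaxation as % of KCl tone. pIC50 was -log molar concentration halving tone, not derived if efficacy was below 50%. 5-10 experiments.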

The target of assay [2] is Calcium-activated potassium channel subunit alpha-1 (Rattus norvegicus, UniProt Q62976). Described as §1. In outline: as §2
For assay [3], the target named is Calcium-activated potassium channel subunit alpha-1 (Rattus norvegicus) (UniProt Q62976). The assay can be described thus: Induction of BK channel mediated vasorelaxation activity in Kcl-induced contraction in Wistar rat aorta in presence of IbTX. In outline:
as §2

Calcium-activated potassium channel subunit alpha-1, sequence (Q62976 whole entry): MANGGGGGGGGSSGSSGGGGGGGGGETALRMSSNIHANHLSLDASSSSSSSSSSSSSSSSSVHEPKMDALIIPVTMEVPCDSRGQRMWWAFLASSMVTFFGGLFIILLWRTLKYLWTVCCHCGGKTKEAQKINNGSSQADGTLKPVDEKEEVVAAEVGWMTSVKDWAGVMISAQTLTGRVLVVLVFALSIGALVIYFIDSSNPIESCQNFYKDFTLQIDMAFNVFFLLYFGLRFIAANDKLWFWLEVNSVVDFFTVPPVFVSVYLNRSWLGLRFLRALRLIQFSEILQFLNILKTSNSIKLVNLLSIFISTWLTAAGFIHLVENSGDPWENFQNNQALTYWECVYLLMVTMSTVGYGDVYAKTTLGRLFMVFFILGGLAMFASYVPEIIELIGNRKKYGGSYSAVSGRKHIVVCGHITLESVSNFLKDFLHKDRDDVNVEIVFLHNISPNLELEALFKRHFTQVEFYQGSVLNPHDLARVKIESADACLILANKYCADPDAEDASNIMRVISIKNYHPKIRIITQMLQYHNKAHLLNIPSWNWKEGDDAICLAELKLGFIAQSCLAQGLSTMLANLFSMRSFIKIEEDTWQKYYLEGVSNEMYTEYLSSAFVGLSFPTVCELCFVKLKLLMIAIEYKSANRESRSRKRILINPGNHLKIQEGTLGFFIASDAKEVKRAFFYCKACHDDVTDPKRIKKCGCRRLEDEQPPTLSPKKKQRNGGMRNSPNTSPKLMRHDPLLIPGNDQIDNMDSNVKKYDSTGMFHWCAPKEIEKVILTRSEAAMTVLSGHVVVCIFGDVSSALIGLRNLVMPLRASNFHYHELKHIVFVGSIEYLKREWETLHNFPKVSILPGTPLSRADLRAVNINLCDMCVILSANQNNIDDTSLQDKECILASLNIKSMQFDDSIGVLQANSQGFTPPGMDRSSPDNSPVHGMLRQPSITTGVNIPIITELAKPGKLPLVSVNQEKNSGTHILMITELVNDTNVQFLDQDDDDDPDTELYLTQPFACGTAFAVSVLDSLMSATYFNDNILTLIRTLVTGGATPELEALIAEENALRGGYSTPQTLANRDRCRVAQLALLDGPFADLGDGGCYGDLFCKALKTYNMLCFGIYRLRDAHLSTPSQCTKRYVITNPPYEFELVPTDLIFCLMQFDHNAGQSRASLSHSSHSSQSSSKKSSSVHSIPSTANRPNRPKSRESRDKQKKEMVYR
Calcium-activated potassium channel subunit alpha-1 (Rattus norvegicus), sequence (Q62976 whole entry): as above

On to `O=C(Cc1ccccc1O)Nc1ccccc1`, for which the Emax (as a rule, the maximal effect, on the per cent scale that the assay sets) in assay [1] was 40%.

On to `O=C(Cc1ccccc1O)Nc1ccc([N+](=O)[O-])cc1`, for which, in assay [1], the Emax amounted to 79%. Further, the 50% inhibitory concentration (IC50) (usually the point on the concentration scale where inhibition reaches its midpoint) in assay [2] is 22.9 µM.

On to `COc1ccccc1C(=O)NCc1ccccc1`, for which the Emax in assay [1] was 23%.

Turning to `COc1ccccc1C(=O)NCc1ccccc1[N+](=O)[O-]`, the Emax in assay [1] was found to be 29%.

In the case of `COc1ccccc1CC(=O)Nc1ccc([N+](=O)[O-])cc1`, the Emax in assay [1] was 29%.

Take `O=C(Cc1ccccc1O)Nc1ccccc1F`: in assay [1], the Emax amounted to 43%.

On to `O=C(Cc1ccccc1C(F)(F)F)Nc1cc(Cl)ccc1O`, for which the Emax in assay [1] amounted to 50%.

For `COc1ccccc1CC(=O)Nc1cc([N+](=O)[O-])ccc1OC`, the Emax in assay [1] was 21%.

In the case of `COc1ccccc1CC(=O)Nc1ccccc1F`, the Emax in assay [1] came to 28%.

`O=C(Cc1ccccc1C(F)(F)F)Nc1ccccc1F`: the Emax in assay [1] stood at 55%. Moreover, the IC50 in assay [2] was 27.5 µM.

Take `COc1ccccc1CC(=O)Nc1cc(C)ccc1O`: in assay [1], the Emax was 61%. In assay [2], the IC50 was 24.5 µM.

Take `O=C(NCc1ccccc1[N+](=O)[O-])c1ccccc1O`: the Emax in assay [1] was determined as 47%.

As to `COc1ccccc1CC(=O)Nc1cc(Cl)ccc1O`, the Emax in assay [1] amounted to 37%.

On to `O=C(Cc1ccccc1O)NCc1ccccc1[N+](=O)[O-]`, for which the Emax in assay [1] was 40%.

For `Cc1cc([N+](=O)[O-])ccc1NC(=O)Cc1ccccc1O`, the Emax amounted to 84% in assay [1] and 32% in assay [3]. Further, the IC50 in assay [2] was 20 µM.

Regarding `COc1ccccc1CC(=O)NCc1ccccc1`, in assay [1], the Emax turned out to be 25%.

On to `COc1ccccc1CNC(=O)c1ccccc1OC`, for which the Emax in assay [1] is 16%.

`COc1ccc([N+](=O)[O-])cc1NC(=O)Cc1ccccc1O`: in assay [1], the Emax turned out to be 82%. In assay [2], the IC50 is 18.2 µM.

`O=C(Cc1ccccc1O)NCc1ccccc1`: the Emax in assay [1] came to 33%.

Take `O=C(NCc1ccccc1)c1ccccc1O`: the Emax in assay [1] came to 47%.

For `COc1ccccc1CNC(=O)Cc1ccccc1O`, the Emax in assay [1] is 40%.

With `COc1ccccc1CNC(=O)Cc1ccccc1OC`, in assay [1], the Emax turned out to be 22%.

Regarding `O=c1[nH]c2cc(C(F)(F)F)ccc2n1-c1cc(C(F)(F)F)ccc1O`, in assay [2], the concentration for half-maximal inhibition (IC50) was 4.37 µM.
